Here are results for 10 compounds from publication PMC7667462 (Journal of medicinal chemistry, 2019).

By IC50 is commonly meant the concentration needed to halve the response being measured. A word on the inhibition: it is how much of the control response was suppressed.

One data set concerns the target T1, CK2α^1–335 (Homo sapiens, UniProt P68400).
T1 sequence (P68400 1-335): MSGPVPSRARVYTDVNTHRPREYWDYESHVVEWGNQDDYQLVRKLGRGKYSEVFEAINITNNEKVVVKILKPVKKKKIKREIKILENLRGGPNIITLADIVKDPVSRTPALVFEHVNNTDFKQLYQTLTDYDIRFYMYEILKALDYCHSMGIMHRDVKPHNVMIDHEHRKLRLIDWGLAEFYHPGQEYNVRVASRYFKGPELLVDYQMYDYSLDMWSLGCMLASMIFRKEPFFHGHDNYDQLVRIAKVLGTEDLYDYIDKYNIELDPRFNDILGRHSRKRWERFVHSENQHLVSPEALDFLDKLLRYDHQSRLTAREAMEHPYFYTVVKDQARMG
Nature of the data set: native mass spectrometry binding and competition. Particulars: 10 μM CK2α; for binding stoichiometry to CK2α by native mass spectrometry: 100 μM IP6 or 10–40 μM 6, 5% DMSO.

Data set [1] addresses T2, CK2α (Homo sapiens, UniProt P68400). Nature of the data set: CK2 radiometric kinase assay. It is filed as biochemical. Particulars: compared with compound 2.
A further data set addresses CK2α2β2 holoenzyme (Homo sapiens, UniProt P68400). Nature of the data set: CK2 radiometric kinase assay, holoenzyme versus CK2α. The following applies: CK2β-independent peptide substrate. The class given is biochemical. In a few lines: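 Radiometric CK2 assay comparing isolated human recombinant CK2α with the CK2α₂β₂ holoenzyme across increasing test compound concentrations, using a CK2β-independent peptide substrate. ATP was 100 μM unless stated otherwise.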

A short description of a further data set: water solubility. The class given is physicochemical. The following applies: qualitative, relative to the other compounds of the series.
Another data set deals with Clk (Cdc-like kinase) 2. The following applies: cited from earlier work.
Data set [2] addresses T2, CK2α. The data set can be described thus: NMR Saturation Transfer Difference. Particulars: compound 500 μM, CK2α 5 μM. The class given is binding.
Another data set concerns the target pim-1 (Homo sapiens, UniProt P11309). Nature of the data set: kinase selectivity profiling, residual kinase activity. The class given is biochemical. The following applies: read-out: % inhibition of pim-1. In a few lines: (§1)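 The test compound was profiled against a panel of 44 human kinases, with ATP set to the Km of each kinase. Remaining activity was read as % inhibition of each kinase.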

For data set [3], the target named is T2, CK2α. The description is as above. It is filed as biochemical. The following applies: compound at 50 μM. In a few lines:
as §1

Another data set deals with EphA4 (Homo sapiens, UniProt P54764). The description is as above. Particulars: read-out: % inhibition of EphA4. It is filed as biochemical. In a few lines:
as §1

The next data set deals with T3, ACVR1 (ALK2) (Homo sapiens, UniProt Q04771).
T3 sequence (Q04771 21-509): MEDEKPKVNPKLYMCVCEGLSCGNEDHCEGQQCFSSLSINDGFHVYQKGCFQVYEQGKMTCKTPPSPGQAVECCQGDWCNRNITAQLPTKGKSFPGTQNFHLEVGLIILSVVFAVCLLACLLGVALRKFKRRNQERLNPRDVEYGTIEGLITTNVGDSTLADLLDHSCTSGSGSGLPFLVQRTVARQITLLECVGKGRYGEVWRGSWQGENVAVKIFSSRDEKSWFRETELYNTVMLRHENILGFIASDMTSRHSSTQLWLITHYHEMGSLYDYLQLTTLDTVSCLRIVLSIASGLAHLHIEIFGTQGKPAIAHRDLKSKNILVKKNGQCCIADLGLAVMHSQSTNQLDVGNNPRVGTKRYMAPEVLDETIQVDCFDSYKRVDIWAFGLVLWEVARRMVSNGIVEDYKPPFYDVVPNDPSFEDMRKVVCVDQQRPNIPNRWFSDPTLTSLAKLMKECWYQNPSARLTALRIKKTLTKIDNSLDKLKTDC
The data set is described as above. It is filed as biochemical. The following applies: read-out: % inhibition of ACVR1. In a few lines:
as §1

A further data set has as its target Dyrk1A (Homo sapiens, UniProt Q13627). The data set is described as above. The class given is biochemical. The following applies: read-out: % inhibition of Dyrk1A. In a few lines: as §1
A further data set concerns the target T4, MLCK (MLCK2) (Homo sapiens, UniProt Q32MK0).
T4 sequence (Q32MK0 1-819): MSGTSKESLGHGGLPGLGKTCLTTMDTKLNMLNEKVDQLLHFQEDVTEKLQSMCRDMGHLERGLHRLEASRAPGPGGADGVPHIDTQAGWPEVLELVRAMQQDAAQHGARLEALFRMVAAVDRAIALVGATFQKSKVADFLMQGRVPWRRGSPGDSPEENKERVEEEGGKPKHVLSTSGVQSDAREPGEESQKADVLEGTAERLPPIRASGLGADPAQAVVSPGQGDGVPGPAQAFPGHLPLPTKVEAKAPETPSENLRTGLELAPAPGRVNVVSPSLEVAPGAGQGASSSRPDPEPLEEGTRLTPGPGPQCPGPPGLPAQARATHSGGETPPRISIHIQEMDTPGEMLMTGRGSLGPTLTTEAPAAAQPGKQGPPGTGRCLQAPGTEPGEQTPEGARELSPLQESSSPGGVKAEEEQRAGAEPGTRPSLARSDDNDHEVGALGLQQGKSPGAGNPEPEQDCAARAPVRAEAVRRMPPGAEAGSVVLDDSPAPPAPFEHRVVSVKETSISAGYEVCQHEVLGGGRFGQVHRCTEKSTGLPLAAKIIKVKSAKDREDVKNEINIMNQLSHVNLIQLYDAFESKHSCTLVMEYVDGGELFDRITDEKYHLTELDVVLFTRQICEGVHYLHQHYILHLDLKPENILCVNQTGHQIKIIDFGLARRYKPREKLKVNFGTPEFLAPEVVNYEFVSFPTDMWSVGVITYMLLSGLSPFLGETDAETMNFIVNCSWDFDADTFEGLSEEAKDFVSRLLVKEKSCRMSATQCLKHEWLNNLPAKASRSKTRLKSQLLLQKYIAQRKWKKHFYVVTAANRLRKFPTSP
The description is as above. It is filed as biochemical. Particulars: read-out: % inhibition of MLCK. In a few lines: as §1

A further data set concerns the target Clk4 (Homo sapiens, UniProt Q9HAZ1). The data set is described as above. It is filed as biochemical. The following applies: read-out: % inhibition of Clk4. In a few lines: as §1
The target in a further data set is GSK3β (Homo sapiens, UniProt P49841). The data set is described as above. The class given is biochemical. The following applies: read-out: % inhibition of GSK3β. In a few lines: as §1
Chain of GSK3β (P49841 whole entry): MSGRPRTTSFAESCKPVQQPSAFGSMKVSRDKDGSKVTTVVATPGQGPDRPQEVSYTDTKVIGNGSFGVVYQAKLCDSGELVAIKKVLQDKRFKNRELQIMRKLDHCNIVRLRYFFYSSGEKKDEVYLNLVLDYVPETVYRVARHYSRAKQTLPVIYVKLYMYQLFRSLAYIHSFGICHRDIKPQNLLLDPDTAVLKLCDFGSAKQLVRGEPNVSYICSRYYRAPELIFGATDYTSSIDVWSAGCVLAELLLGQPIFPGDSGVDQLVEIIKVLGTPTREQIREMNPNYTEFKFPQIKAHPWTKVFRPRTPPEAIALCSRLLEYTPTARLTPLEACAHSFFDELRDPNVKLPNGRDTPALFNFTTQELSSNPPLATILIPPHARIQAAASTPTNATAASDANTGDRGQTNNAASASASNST
The target of another data set is Clk2 (Homo sapiens, UniProt P49760). Described as above. The class given is biochemical. Particulars: read-out: % inhibition of Clk2. In a few lines: as §1
Chain of Clk2 (P49760 whole entry): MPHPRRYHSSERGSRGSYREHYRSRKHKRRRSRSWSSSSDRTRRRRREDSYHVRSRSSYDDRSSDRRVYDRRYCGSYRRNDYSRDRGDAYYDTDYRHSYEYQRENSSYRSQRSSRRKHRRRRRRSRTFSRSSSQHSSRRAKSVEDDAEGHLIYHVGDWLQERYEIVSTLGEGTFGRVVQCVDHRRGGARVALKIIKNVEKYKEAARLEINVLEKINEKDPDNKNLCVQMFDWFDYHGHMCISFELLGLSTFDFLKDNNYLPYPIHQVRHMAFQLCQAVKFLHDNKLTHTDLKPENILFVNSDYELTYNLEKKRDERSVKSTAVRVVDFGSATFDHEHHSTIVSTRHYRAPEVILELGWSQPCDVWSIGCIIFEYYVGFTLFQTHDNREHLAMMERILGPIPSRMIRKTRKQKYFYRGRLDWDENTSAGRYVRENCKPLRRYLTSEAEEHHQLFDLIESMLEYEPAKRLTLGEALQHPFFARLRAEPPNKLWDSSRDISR

Entries after “also recorded” stand apart in the source; their conditions may differ.

T2 sequence (P68400 whole entry): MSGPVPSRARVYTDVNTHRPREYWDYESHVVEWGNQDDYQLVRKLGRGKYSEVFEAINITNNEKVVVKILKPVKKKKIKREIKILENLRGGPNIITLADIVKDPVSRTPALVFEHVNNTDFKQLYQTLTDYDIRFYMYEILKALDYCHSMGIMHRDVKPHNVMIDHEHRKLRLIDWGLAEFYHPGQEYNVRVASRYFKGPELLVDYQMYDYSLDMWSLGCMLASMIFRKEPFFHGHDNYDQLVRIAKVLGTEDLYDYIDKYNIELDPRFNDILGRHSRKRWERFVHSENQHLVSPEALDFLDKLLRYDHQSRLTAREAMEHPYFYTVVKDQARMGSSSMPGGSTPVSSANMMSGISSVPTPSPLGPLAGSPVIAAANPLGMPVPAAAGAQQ
Chain of EphA4 (P54764 20-986): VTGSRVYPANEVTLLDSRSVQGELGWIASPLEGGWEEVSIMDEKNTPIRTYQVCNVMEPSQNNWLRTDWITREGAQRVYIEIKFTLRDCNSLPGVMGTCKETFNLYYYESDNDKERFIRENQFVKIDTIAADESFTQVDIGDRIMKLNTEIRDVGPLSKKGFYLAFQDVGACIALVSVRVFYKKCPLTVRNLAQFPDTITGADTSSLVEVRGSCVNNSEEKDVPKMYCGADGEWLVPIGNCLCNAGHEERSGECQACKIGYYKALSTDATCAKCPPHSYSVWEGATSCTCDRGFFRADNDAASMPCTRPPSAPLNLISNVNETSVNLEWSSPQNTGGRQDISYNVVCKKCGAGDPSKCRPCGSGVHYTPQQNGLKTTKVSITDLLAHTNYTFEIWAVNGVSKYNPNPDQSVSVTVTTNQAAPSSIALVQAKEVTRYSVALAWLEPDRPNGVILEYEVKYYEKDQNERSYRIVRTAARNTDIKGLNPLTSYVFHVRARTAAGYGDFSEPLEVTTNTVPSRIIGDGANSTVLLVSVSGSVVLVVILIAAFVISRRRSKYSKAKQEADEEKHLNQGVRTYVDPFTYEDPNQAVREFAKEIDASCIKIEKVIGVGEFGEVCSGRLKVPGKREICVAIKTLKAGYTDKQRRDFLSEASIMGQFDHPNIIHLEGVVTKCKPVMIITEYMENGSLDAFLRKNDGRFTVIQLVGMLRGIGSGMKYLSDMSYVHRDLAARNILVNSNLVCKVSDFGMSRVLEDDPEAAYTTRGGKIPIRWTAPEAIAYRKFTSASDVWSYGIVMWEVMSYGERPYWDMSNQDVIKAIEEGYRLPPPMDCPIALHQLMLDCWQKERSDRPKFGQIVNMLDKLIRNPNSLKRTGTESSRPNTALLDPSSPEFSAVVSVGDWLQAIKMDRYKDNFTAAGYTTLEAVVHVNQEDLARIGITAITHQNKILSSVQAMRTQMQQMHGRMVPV
Chain of CK2α2β2 holoenzyme (P68400 whole entry): as the sequence (P68400 whole entry) above
Chain of CK2α2β2 holoenzyme (P67870 whole entry partner): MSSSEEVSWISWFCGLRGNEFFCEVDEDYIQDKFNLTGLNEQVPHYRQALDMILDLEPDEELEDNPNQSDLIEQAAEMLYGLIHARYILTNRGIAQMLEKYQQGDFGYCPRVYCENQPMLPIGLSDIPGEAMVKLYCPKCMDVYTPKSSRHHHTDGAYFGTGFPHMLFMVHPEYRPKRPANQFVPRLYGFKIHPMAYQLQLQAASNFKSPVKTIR
Chain of Clk4 (Q9HAZ1 whole entry): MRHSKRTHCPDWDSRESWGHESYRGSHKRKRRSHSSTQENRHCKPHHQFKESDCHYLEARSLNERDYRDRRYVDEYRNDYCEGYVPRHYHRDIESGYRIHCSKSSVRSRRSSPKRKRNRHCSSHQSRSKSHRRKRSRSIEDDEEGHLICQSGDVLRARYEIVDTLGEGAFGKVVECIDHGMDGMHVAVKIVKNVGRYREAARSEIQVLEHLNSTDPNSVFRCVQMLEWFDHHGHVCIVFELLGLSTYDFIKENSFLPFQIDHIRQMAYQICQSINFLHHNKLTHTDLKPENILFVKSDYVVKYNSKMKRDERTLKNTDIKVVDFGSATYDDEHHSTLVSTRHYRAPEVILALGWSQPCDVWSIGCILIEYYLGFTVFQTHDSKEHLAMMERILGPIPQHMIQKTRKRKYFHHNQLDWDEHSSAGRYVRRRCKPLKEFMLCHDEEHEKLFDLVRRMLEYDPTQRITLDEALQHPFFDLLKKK
Chain of pim-1 (P11309 whole entry): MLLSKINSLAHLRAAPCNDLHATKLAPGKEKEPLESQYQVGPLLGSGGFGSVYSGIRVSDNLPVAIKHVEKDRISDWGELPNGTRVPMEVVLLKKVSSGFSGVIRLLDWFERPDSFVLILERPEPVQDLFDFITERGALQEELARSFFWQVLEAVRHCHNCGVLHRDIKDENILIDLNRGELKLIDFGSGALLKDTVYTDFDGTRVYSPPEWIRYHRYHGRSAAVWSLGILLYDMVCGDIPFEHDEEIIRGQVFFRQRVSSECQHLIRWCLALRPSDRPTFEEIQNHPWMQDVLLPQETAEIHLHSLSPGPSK

Turning to `O=P(O)(O)OC1C(OP(=O)(O)O)C(OP(=O)(O)O)C(OP(=O)(O)O)C(OP(=O)(O)O)C1OP(=O)(O)O` (stereo not shown) [IP6, inositol hexakisphosphate, reference compound], the “binding stoichiometry to CK2α by native mass spectrometry” value on CK2α^1–335 was 1:1 and 1:2 stoichiometry.
Take `COC(=O)c1ccc(Nc2nc(-c3cccc([N+](=O)[O-])c3)cs2)cc1` [Compound 4, 4-[4-(3-Nitro-phenyl)-thiazol-2-ylamino]-benzoic acid methyl ester]: the “CK2α inhibitory activity, in words (SAR)” value on CK2α [1] was “significant loss of activity”.
Regarding `O=C(O)c1cccc(Nc2nc(-c3cccc([N+](=O)[O-])c3)cs2)c1` [Compound 1, 3-((4-(3-nitrophenyl)thiazol-2-yl)amino)benzoic acid], the “inhibition of CK2α2β2 holoenzyme compared with CK2α” value at CK2α2β2 holoenzyme was “inhibited to the same extent”.
Consider `O=C(O)c1ccc(Nc2nc(-c3ccccn3)cs2)cc1` [Compound 9, 4-(4-Pyridin-2-yl-thiazol-2-ylamino)-benzoic acid], for which, in the data set “water solubility”, the water solubility entry is “superior water solubility; also recorded: relatively good solubility in water”.
On to `O=C(O)c1ccc2c(c1)nc(Nc1cccc(Cl)c1)c1ccncc12` [CX-4945, 5-(3-chlorophenylamino)benzo[c][2,6]naphthyridine-8-carboxylic acid], for which the half-inhibitory concentration (IC50) on Clk (Cdc-like kinase) 2 is 4 nM.
With `O=C(O)c1ccc(Nc2nccs2)cc1` [Compound 5, 4-(Thiazol-2-ylamino)-benzoic acid], the “CK2α inhibitory activity, in words (SAR)” value at CK2α [1] is “complete lack of activity”.
For `O=[N+]([O-])c1cccc(-c2csc(Nc3ccccc3)n2)c1` [Compound 3, [4-(3-Nitro-phenyl)-thiazol-2-yl]-phenyl-amine], the “CK2α inhibitory activity, in words (SAR)” value on CK2α [1] is listed as “significant loss of activity”.
Consider `O=C(O)c1ccc(Nc2nc(-c3ccccc3)cs2)cc1` [Compound 6, 4-(4-Phenyl-thiazol-2-ylamino)-benzoic acid], for which, on CK2α [2] (AMP-PNP 500 μM), the “STD NMR competition with AMP-PNP for binding to CK2α” value is given as “AMP-PNP was not able to bind to CK2α in the presence of 2-aminothiazole 6”. For the same compound, on CK2α [2] (CX-4945 100 μM), the “STD NMR competition with CX-4945 for binding to CK2α” value is “did not bind to the same site as CX-4945”. In the data set “water solubility”, the water solubility entry is on record as “superior water solubility; also recorded: relatively good solubility in water”. Besides, the “binding stoichiometry to CK2α by native mass spectrometry” value at CK2α^1–335 was “various stoichiometries”. Further, the “native MS competition with IP6 for binding to CK2α” value at CK2α^1–335 (10 μM compound, 100 μM IP6) is “competitive ligand of IP6”.
As to `O=C(O)c1ccc(Nc2nc(-c3cccc([N+](=O)[O-])c3)cs2)cc1` [Compound 2, 4-((4-(3-nitrophenyl)thiazol-2-yl)amino)benzoic acid], the inhibition at 50 µM on pim-1 amounted to 54%; at EphA4 it was 55%. For the same compound, the “inhibition of CK2α” value against CK2α [3] is “full inhibition”.
For `O=C(O)c1ccc(Nc2nc(-c3cccc(Br)c3)cs2)cc1` [Compound 7, 4-[4-(3-Bromo-phenyl)-thiazol-2-ylamino]-benzoic acid], the inhibition at 50 µM was 66% at ACVR1 (ALK2); about 30% on Dyrk1A; 61% at MLCK (MLCK2); 61% at Clk4; 71% at GSK3β; 73% at EphA4. The inhibition at 50 µM at Clk2 was about 30%.
